Laboratory results as given in ChEMBL document CHEMBL2177040, “Down-regulation of the human VEGF gene expression by perylene monoimide derivatives” (Bioorg Med Chem Lett, 2012).
Active and inactive are the calls of the source. The rule behind the calls is not given here.

What was measured:
A549 [1] = assay: Downregulation of GAPDH mRNA expression in human A549 cells at 3 to 24 uM after 24 hrs by semi-quantitative RT-PCR analysis; format: functional, cell-based
In short: (§1)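 A549 cells (3.0 × 10^5) treated 24 h at graded compound concentrations; RNA reverse-transcribed and GAPDH cDNA amplified by gene-specific PCR at a cycle number chosen for linear signal, with band intensity by semi-quantitative gel read-out.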

A549 [2] = assay: Downregulation of Max mRNA expression in human A549 cells at 3 to 24 uM after 24 hrs by semi-quantitative RT-PCR analysis; format: functional, cell-based
A549 [3] = assay: Downregulation of COX2 mRNA expression in human A549 cells at 3 to 24 uM after 24 hrs by semi-quantitative RT-PCR analysis; format: functional, cell-based
Nucleic Acid [4] = assay: Binding affinity to c-Myc quadruplex DNA in human A549 cells assessed as downregulation of c-Myc mRNA expression after 24 hrs by semi-quantitative RT-PCR analysis; format: cell-based
Nucleic Acid [5] = assay: Binding affinity to VEGF quadruplex DNA in human A549 cells assessed as downregulation of VEGF mRNA expression after 24 hrs by semi-quantitative RT-PCR analysis; format: cell-based
In short: (§2)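 A549 cells (3.0 × 10^5) exposed to a range of compound concentrations for 24 h; total RNA reverse-transcribed and cDNA amplified with gene-specific primers at a cycle number chosen per gene for linear signal. VEGF bands quantified by densitometry, normalized to GAPDH; three separate experiments.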

Nucleic Acid [6] = assay: Binding affinity to Bcl2 quadruplex DNA in human A549 cells assessed as downregulation of Bcl2 mRNA expression in human A549 cells after 24 hrs by semi-quantitative RT-PCR analysis; format: cell-based
Nucleic Acid [7] = assay: Binding affinity to VEGF quadruplex DNA in human A549 cells assessed as downregulation of VEGF protein level after 24 hrs by Western blot analysis; format: cell-based
In short: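 A549 cells (3.0 × 10^5) treated with a range of compound concentrations for 24 h; lysate proteins separated by SDS-PAGE and blotted with rabbit polyclonal anti-VEGF, detected with HRP-conjugated goat anti-rabbit IgG.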

Nucleic Acid [8] = assay: Binding affinity to VEGF quadruplex DNA in human A549 cells assessed as downregulation of VEGF121 mRNA expression after 24 hrs by semi-quantitative RT-PCR analysis; format: cell-based; in short: as §2
Nucleic Acid [9] = assay: Binding affinity to VEGF quadruplex DNA in human A549 cells assessed as downregulation of VEGF165 mRNA expression after 24 hrs by semi-quantitative RT-PCR analysis; format: cell-based; in short: as §2
A549 [10] = assay: Cytotoxicity against human A549 cells assessed as cell viability after 72 hrs by SRB assay; format: functional, cell-based; details: A549, 72 h
In short: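 Sulforhodamine B colorimetric assay on A549 cells. IC50 derived from the concentration versus percent growth inhibition curve. Mean ± standard deviation of three independent experiments, each in triplicate.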

Nucleic Acid [11] = assay: Binding affinity to VEGF quadruplex DNA at 40 uM after 1 to 72 hrs by spectroscopic analysis; format: nucleic-acid assay
In short: (§3)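 Visible absorbance spectra of compound (40 µM) in 10 mM Tris-HCl pH 7.4 with 100 mM KCl, without DNA, with preformed VEGF quadruplex (20 µM V32G), or with salmon sperm duplex DNA matched in absorbance to the quadruplex; recorded at 0, 8 and 72 h incubation.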

[12] = Solubility of the compound in Tris-HCl buffer at 40 uM at pH 7.4 after 1 to 72 hrs by spectroscopic analysis in presence of salmon sperm DNA duplex; format: physicochemical; details: pH 7.4, 40 µM; in short: as §3
[13] = Solubility of the compound in Tris-HCl buffer at 40 uM at pH 7.4 after 1 to 72 hrs by spectroscopic analysis in presence of VEGF quadruplex; format: physicochemical; details: pH 7.4, 40 µM; in short: as §3
[14] = Solubility of the compound in Tris-HCl buffer at 40 uM at pH 7.4 after 1 to 72 hrs by spectroscopic analysis in absence of DNA; format: physicochemical; details: pH 7.4, 40 µM
In short: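 Compound at 40 µM in 10 mM Tris-HCl pH 7.4 with 100 mM KCl, without DNA. Visible absorbance spectra recorded at 0, 8 and 72 h.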

Nucleic Acid [15] = assay: Binding affinity to VEGF V32G-G-quadruplex DNA at 1 to 32 uM after 10 hrs by polyacrylamide electrophoresis; format: nucleic-acid assay
In short: (§4)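 Duplex/G-quadruplex competition: FAM-labelled G-rich strand V32G (2 µM) plus complementary C-rich strand (2 µM) with twofold-diluted compound in Tris-HCl pH 7.4, 100 mM KCl; denatured 95 °C 5 min, slow-cooled to 55 °C and held 10 h, then rapidly cooled to 4 °C. Products resolved on 16% native PAGE containing 50 mM KCl (4 °C, 350 V, 10 h); duplex vs monomeric quadruplex bands imaged.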

Nucleic Acid [16] = assay: Binding affinity to VEGF VT-66-G-quadruplex DNA after 30 mins by DNA polymerase stop assay; format: nucleic-acid assay
In short: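 Polymerase stop: compound (twofold dilution) with template VT-66 (100 nM) and FAM-labelled primer P16 (100 nM) in 10 mM Tris-HCl pH 7.4, denatured 95 °C 5 min, slow-cooled to 37 °C. Extension started with dNTPs, 3 mM MgCl2 and Klenow fragment (1 unit), 37 °C 30 min. Resolved on 12% denaturing PAGE; stopped/(stopped+full-length) ratio plotted against concentration.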

Nucleic Acid [17] = assay: Binding affinity to VEGF quadruplex DNA in human A549 cells assessed as downregulation of VEGF protein level at 0.2 to 2.8 uM after 24 hrs by Western blot analysis; format: cell-based
In short: (§5)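 A549 cells (3.0 × 10^5) exposed to a range of compound concentrations for 24 h. Lysate proteins separated by SDS-PAGE and blotted with rabbit polyclonal VEGF antibody, then HRP-conjugated goat anti-rabbit IgG. Top concentrations chosen from cytotoxicity data.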

Nucleic Acid [18] = assay: Binding affinity to VEGF quadruplex DNA in human A549 cells assessed as downregulation of VEGF protein level at 3.1 to 50 uM after 24 hrs by Western blot analysis; format: cell-based; in short: as §5
Nucleic Acid [19] = assay: Binding affinity to VEGF quadruplex DNA in human A549 cells assessed as downregulation of VEGF165 mRNA expression at 50 uM after 24 hrs by semi-quantitative RT-PCR analysis; format: cell-based
In short: (§6)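 A549 cells (3.0 × 10^5) treated 24 h. Total RNA extracted and reverse-transcribed; cDNA amplified with gene-specific primers, with cycle number set so that product intensity tracks cDNA amount. Both VEGF bands quantified by scan densitometry and normalised to GAPDH; three separate experiments.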

Nucleic Acid [20] = assay: Binding affinity to VEGF quadruplex DNA in human A549 cells assessed as downregulation of VEGF121 mRNA expression at 50 uM after 24 hrs by semi-quantitative RT-PCR analysis; format: cell-based; in short: as §6
Nucleic Acid [21] = assay: Binding affinity to VEGF V32G-double stranded DNA at 1 to 32 uM after 10 hrs by polyacrylamide electrophoresis; format: nucleic-acid assay
In short: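 FAM-labeled VEGF G-rich strand (V32G, 2 µM) plus complementary C-rich strand (2 µM) with twofold-diluted compound in Tris-HCl pH 7.4, 100 mM KCl. Denatured 95 °C 5 min, slow-cooled to 55 °C, held 10 h, then rapidly cooled to 4 °C. Separated on 16% native PAGE with 50 mM KCl (4 °C, 350 V, 10 h); duplex vs monomeric quadruplex bands imaged.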

[22] = Inhibition of DNA polymerase at > 1 uM
In short: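 Klenow polymerase stop assay. Template VT-66 (100 nM) and FAM-primer P16 (100 nM) with twofold-diluted compound in 10 mM Tris-HCl pH 7.4, denatured 95 °C 5 min, slow-cooled to 37 °C. Extension started with dNTPs, 3 mM MgCl2 and Klenow fragment (1 unit), 37 °C 30 min. Products on 12% denaturing PAGE; stopped/total extended ratio plotted.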

Nucleic Acid [23] = assay: Binding affinity to VEGF quadruplex DNA in human MCF7 cells assessed as downregulation of VEGF mRNA expression at 0.75 to 6 uM after 24 hrs by semi-quantitative RT-PCR analysis; format: cell-based
Nucleic Acid [24] = assay: Binding affinity to VEGF quadruplex DNA in human HeLa cells assessed as downregulation of VEGF mRNA expression at 0.75 to 6 uM after 24 hrs by semi-quantitative RT-PCR analysis; format: cell-based
Nucleic Acid [25] = assay: Binding affinity to VEGF quadruplex DNA in human HCT15 cells assessed as downregulation of VEGF mRNA expression at 0.75 to 6 uM after 24 hrs by semi-quantitative RT-PCR analysis; format: cell-based; details: HCT-15
A549 [26] = assay: Downregulation of GAPDH mRNA expression in human A549 cells at 0.75 to 6 uM after 24 hrs by semi-quantitative RT-PCR analysis; format: functional, cell-based; in short: as §1
A549 [27] = assay: Downregulation of Max mRNA expression in human A549 cells at 0.75 to 6 uM after 24 hrs by semi-quantitative RT-PCR analysis; format: functional, cell-based
A549 [28] = assay: Downregulation of COX2 mRNA expression in human A549 cells at 0.75 to 6 uM after 24 hrs by semi-quantitative RT-PCR analysis; format: functional, cell-based
HeLa = assay: Cytotoxicity against human HeLa cells assessed as cell viability after 72 hrs by SRB assay; format: functional, cell-based
MCF7 = assay: Cytotoxicity against human MCF7 cells assessed as cell viability after 72 hrs by SRB assay; format: functional, cell-based; details: MCF7, 72 h
HCT-15 = assay: Cytotoxicity against human HCT15 cells assessed as cell viability after 72 hrs by SRB assay; format: functional, cell-based; details: HCT-15, 72 h
[29] = Solubility of the compound in Tris-HCl buffer at 40 uM at pH 7.4 after 72 hrs by spectroscopic analysis in absence of DNA; format: physicochemical; details: pH 7.4, 72 h; in short: as §3
Nucleic Acid [30] = assay: Binding affinity to VEGF V32G-G-quadruplex DNA after 10 hrs by polyacrylamide electrophoresis; format: nucleic-acid assay; in short: as §4

Structure (SMILES)	Activity (Nucleic Acid [4])	Activity (Nucleic Acid [5])	Activity (Nucleic Acid [6])	Activity (Nucleic Acid [7])	Activity (Nucleic Acid [8])	Activity (Nucleic Acid [9])	IC50 (A549 [10]) [µM]	Activity (Nucleic Acid [11])	solubility [12]	solubility [13]	solubility [14]	Activity (Nucleic Acid [15])	Activity (Nucleic Acid [16])	Activity (Nucleic Acid [17])	Activity (Nucleic Acid [18])	Activity (A549 [26])	Activity (A549 [27])	Activity (A549 [28])	other results
O=C1c2ccc3c4ccc5c6c(ccc(c7ccc(c2c37)C(=O)N1CCN1CCCCC1)c64)C(=O)N(CCN1CCCCC1)C5=O	Dose-dependent effect	Dose-dependent effect	Dose-dependent effect	Dose-dependent effect	Dose-dependent effect	Dose-dependent effect	52.4	Active	soluble	soluble	Insoluble	Active	Dose-dependent effect						Activity (A549 [1]): inactive; Activity (A549 [2]): inactive; Activity (A549 [3]): inactive
C[n+]1ccc(-c2c3nc(c(-c4cc[n+](C)cc4)c4ccc([nH]4)c(-c4cc[n+](C)cc4)c4ccc([nH]4)c(-c4cc[n+](C)cc4)c4nc2C=C4)C=C3)cc1 [TMPYP4]							43.1						Dose-dependent effect	inactive	inactive				Activity (Nucleic Acid [19]): inactive; Activity (Nucleic Acid [20]): inactive; Activity (Nucleic Acid [21]): Active; inhibition [22]: Active
CCN(CC)CCN1C(=O)c2ccc3c4cccc5c(N6CCNCC6)ccc(c6ccc(c2c36)C1=O)c54	Dose-dependent effect	Dose-dependent effect	Dose-dependent effect	Dose-dependent effect	Dose-dependent effect	Dose-dependent effect	4	inactive	soluble	soluble			Dose-dependent effect			inactive	inactive	inactive	Activity (Nucleic Acid [23]): Active; Activity (Nucleic Acid [24]): Active; Activity (Nucleic Acid [25]): Active; IC50 (HeLa): 3 µM; IC50 (MCF7): 5.5 µM; IC50 (HCT-15): 4.7 µM; solubility [29]: soluble; Activity (Nucleic Acid [30]): Active
CC[N+](C)(CC)CCN1C(=O)c2ccc3c4cccc5cccc(c6ccc(c2c36)C1=O)c54.Cc1ccc(S(=O)(=O)[O-])cc1	Dose-dependent effect	Dose-dependent effect	Dose-dependent effect		Dose-dependent effect	Dose-dependent effect	3.2		soluble	soluble	Insoluble	Active	Dose-dependent effect	inactive	inactive	inactive	inactive	inactive	
